Only some compounds are listed: those with a hit (about 2.4% of all), similar ones and a draw of the others.
LMPTP block: LMPTP phosphatase inhibitors, primary screen, biochemical, fluorescence intensity, uHTS | Low molecular weight phosphotyrosine protein phosphatase (Homo sapiens), P24666 | recombinant LMPTP-A, OMFP fluorogenic substrate | inhibition, % at 20 µM | actives 0.22% (n = 360,000) | AID 651560, 2012;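 active = compounds that cut the enzyme signal by at least half of the control window in the single-dose screen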;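 also: plate controls were DMSO wells with enzyme plus substrate for no effect and substrate without enzyme for full effect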
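Test system: LMPTP-A phosphatase enzyme. Amount: LMPTP-A at 0.625 nM final in the reaction. Reagent: OMFP substrate, 400 µM final. Times: 50 min at room temperature. Signal: endpoint fluorescence intensity from OMFP dephosphorylation. Read-out basis: % inhibition. Benchmarks: no-enzyme and uninhibited controls.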
NadD inh: inhibitors of S. aureus NadD, primary screen, biochemical, colorimetric, uHTS; Nicotinate-nucleotide adenylyltransferase NadD (Staphylococcus aureus N315); purified NadD enzyme, colorimetric absorbance read-out; inhibition, % at 20 µM; actives 0.78% (n = 360,000); AID 602399, 2012; in the data active = inhibition above about 26%
DNMT1 block: human DNMT1 methyltransferase inhibitors, primary screen, biochemical, molecular beacon, fluorescence, HinP1I cleavage, uHTS; AID 588458, 2011; inhibition (reported as % activation of signal), % at 10 µM; DNA (cytosine-5)-methyltransferase 1 (Homo sapiens), P26358; actives 0.83% (n = 360,000); in the data active = inhibition above about 50%
STEP block: STEP phosphatase inhibitors, primary screen, biochemical, fluorescence intensity, uHTS; Tyrosine-protein phosphatase non-receptor type 5 (Homo sapiens), P54829; recombinant STEP, OMFP fluorogenic substrate; inhibition, % at 20 µM; actives 0.25% (n = 360,000); AID 588621, 2011;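 active = inhibition at 20 µM, scaled per plate between control wells, above about 37%, limit read from the data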;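 also: 0% = DMSO with enzyme and substrate and 100% = substrate only without enzyme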
Target sequence (P54829 whole entry, looked up): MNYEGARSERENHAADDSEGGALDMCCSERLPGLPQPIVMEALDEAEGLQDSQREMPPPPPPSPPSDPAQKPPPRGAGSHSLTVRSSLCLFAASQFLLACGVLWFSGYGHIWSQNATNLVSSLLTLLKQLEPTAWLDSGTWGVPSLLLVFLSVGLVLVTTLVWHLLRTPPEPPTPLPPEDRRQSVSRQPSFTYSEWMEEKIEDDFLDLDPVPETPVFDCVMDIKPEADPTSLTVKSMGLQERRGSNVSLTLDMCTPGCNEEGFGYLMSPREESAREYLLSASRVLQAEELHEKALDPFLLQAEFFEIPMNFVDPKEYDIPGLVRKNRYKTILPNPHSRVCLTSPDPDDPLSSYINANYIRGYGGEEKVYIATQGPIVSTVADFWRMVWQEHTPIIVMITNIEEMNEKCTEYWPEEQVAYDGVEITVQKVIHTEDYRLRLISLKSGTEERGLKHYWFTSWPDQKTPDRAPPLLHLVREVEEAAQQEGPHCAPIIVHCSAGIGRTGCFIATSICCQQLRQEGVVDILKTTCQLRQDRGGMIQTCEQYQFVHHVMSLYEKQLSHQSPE
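material = STEP tyrosine phosphatase | reagent = fluorogenic phosphatase substrate OMFP at 25 µM final | doses = single compound dose of 20 µM, 1% DMSO final | schedule = 20 min reaction, room temperature, in the dark | measured by = fluorescence, 480/540 nm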
Scp-1 inhibitor: Scp-1 phosphatase inhibitors, primary screen, biochemical, colorimetric, uHTS | AID 493091, 2011 | Recombinant Scp1, phosphopeptide, malachite green phosphate absorbance | Carboxy-terminal domain RNA polymerase II polypeptide A small phosphatase 1 (Homo … | actives 0.88% (n = 340,000) | inhibition, % at 20 µM;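 active = inhibition above about 50% at 20 µM, limit read from the data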;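 also: plate controls were DMSO wells with enzyme for no effect and wells lacking enzyme for full effect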
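Test system – truncated SCP-1 phosphatase (76-261aa) · Reagent – Phosphorylated 17-residue peptide substrate · Incubation – 45 min room-temperature reaction, 5 min colour, 30 min stabiliser · Detection – colorimetric phosphate reagent with accelerator and stabiliser, absorbance at 630 nm · Measure – % inhibition at 20 µM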
SUMO1-SIM PPI: modulators of SUMO1 protein-protein interactions, primary screen, biochemical, uHTS; Small ubiquitin-related modifier 1 (Homo sapiens), P63165; inhibition, % at 20 µM; SUMO1 binding to a labelled peptide, TR-FRET, 1 h; actives 0.33% (n = 360,000); in the data active = inhibition above about 37%
Scp-1 conf: Scp-1 phosphatase inhibitors, retest, confirmation, biochemical, colorimetric, single concentration | recombinant SCP-1 catalytic domain, phosphate release, malachite green absorbance | shares compounds with Scp-1 inhibitor | actives 61% (n = 2,500) | inhibition, % at 20 µM | AID 540281, 2011;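 also: plate controls were DMSO with enzyme for no effect and buffer wells lacking enzyme for full effect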
Scp-1 MG ctr: colorimetric readout interference by compounds, confirmation, artefact control for Scp-1 inhibitor project, biochemical, single concentration; shares compounds with Scp-1 inhibitor; Colorimetric interference counterscreen, malachite green absorbance 630 nm; apparent inhibition (interference), % at 20 µM; 2,500 tested, under 10 active; AID 540313, 2011;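 also: compounds added after enzyme reaction finished so only phosphate colour detection is probed; plate controls were DMSO wells with completed Scp-1 reaction for no effect and substrate wells lacking enzyme for full effect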
Scp1 DSF: Scp-1 binding by thermal shift, confirmation, orthogonal assay for Scp-1 inhibitor project, biophysical, differential scanning fluorimetry; shares compounds with Scp-1 inhibitor; Recombinant SCP1, Sypro Orange thermal shift Tm; thermal shift relative to vanadate control, % at 40 µM; actives 25% (n = 1,500); AID 540329, 2011;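 active = substances whose mean melting-temperature shift, as a percentage of the reference inhibitor's shift, reaches about 5.3%, limit read from the data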;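 also: 0% = Tm of DMSO wells and 100% = Tm with sodium orthovanadate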
Beacon interf DR: spectral interference with molecular beacon fluorescence, dose response, artefact control for DNMT1 inhibitor project, biochemical, fluorescent molecular beacon; spectral interference counter-screen; IC50, µM; AID 602382, 2012; shares compounds with DNMT1 block; 200 tested, under 10 active; call rule not given here
DNMT1 inh conf: DNMT1 methyltransferase inhibitor retest, confirmation, biochemical, molecular beacon, fluorescence, single concentration; shares compounds with DNMT1 block; DNMT1 molecular beacon HinP1I cleavage; inhibition, % at 10 µM; actives 8% (n = 2,300); AID 602385, 2012;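 active = average inhibition of at least 30% in the single-concentration confirmation test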
DNMT1 interf: counter-screen for DNMT1 inhibitors: spectral interference; shares compounds with DNMT1 block; DNMT1 molecular beacon spectral interference counterscreen, fluorescence 485/520; activation (fluorescence interference), % at 10 µM; actives 1% (n = 2,300); AID 602387;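 active = activation of at least 30% at 10 µM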;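 also: DNMT1 catalytic domain with a HinP1I cleavage step and a FAM/dabcyl DNA beacon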
Numbers without * were called inactive.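 The calls were made as follows, unless noted: active = inhibition of at least 30% at 20 µM; inactive = the rest.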

How did Cc1ccc(/C=N/NC(=O)C(O)c2ccccc2)o1 (stereo unspecified) do in these assays?
LMPTP block: -1.0; NadD inh: 0.0; DNMT1 block: 2.3; STEP block: -0.2; Scp-1 inhibitor: -3.6; SUMO1-SIM PPI: -12.5

How did O=C(CSc1nnc(Nc2ccccc2F)s1)NCc1ccco1 do in these assays?
LMPTP block: 21.1; NadD inh: 6.2; DNMT1 block: 76.2*; STEP block: -0.8; Scp-1 inhibitor: 82.8*; SUMO1-SIM PPI: 12.8; Scp-1 conf: 62.9*; Scp-1 MG ctr: -14.2; Scp1 DSF: 4.2; DNMT1 inh conf: 1.6; DNMT1 interf: -2.0

Results for COc1cc(NC(=O)c2ccc(Cl)cc2Cl)ccc1-c1cc2ccccc2oc1=O ?
LMPTP block: 3.9; NadD inh: 18.1; DNMT1 block: 66.2*; STEP block: -1.1; Scp-1 inhibitor: -4.4; SUMO1-SIM PPI: 2.5; DNMT1 inh conf: -1.1; DNMT1 interf: -2.4

Results for CCOc1cccc(C(=O)Nc2nc(-c3ccc(S(=O)(=O)N4CCOCC4)cc3)cs2)c1 ?
LMPTP block: 0.9; NadD inh: 14.6; DNMT1 block: 6.3; STEP block: -3.8; Scp-1 inhibitor: -7.5; SUMO1-SIM PPI: 0.3

Results for CC(=O)Nc1ccc(NC(=O)c2cc(-c3ccc(C)c(C)c3O)n[nH]2)cc1 ?
LMPTP block: -0.4; NadD inh: -0.8; DNMT1 block: -12.4; STEP block: 0.5; Scp-1 inhibitor: -19.0; SUMO1-SIM PPI: 5.7

How did Cc1noc(C)c1COC(=O)c1csc2c1CCC(C)C2 (stereo unspecified) do in these assays?
LMPTP block: 3.4; NadD inh: -4.5; DNMT1 block: 3.2; STEP block: 0.8; Scp-1 inhibitor: 0.4; SUMO1-SIM PPI: 0.3
